# Experimental data reported in ChEMBL document CHEMBL4402549, “Benzothiazole-Based LRRK2 Inhibitors as Wnt Enhancers and Promoters of Oligodendrocytic Fate” (J Med Chem, 2020).
# Active and inactive are the calls of the source. The calls are words filed in the database; no cut-off is given here.
# Key:
# [1] = molecular target: T1, Leucine-rich repeat serine/threonine-protein kinase 2 (Homo sapiens, UniProt Q5S007); experiment: (§1) Inhibition of LRRK2 in human iPSC derived neuronal progenitor cells stably expressing TCF/LEF luciferase reporter gene assessed as modulation of Wnt/beta-catenin signaling pathway by measuring TCF/LEF dependent beta-catenin mediated transcriptional activity measured after 24 hrs in presence of Wnt3a by Steady-Glo luciferase assay relative to control
# T1 sequence (Q5S007 whole entry): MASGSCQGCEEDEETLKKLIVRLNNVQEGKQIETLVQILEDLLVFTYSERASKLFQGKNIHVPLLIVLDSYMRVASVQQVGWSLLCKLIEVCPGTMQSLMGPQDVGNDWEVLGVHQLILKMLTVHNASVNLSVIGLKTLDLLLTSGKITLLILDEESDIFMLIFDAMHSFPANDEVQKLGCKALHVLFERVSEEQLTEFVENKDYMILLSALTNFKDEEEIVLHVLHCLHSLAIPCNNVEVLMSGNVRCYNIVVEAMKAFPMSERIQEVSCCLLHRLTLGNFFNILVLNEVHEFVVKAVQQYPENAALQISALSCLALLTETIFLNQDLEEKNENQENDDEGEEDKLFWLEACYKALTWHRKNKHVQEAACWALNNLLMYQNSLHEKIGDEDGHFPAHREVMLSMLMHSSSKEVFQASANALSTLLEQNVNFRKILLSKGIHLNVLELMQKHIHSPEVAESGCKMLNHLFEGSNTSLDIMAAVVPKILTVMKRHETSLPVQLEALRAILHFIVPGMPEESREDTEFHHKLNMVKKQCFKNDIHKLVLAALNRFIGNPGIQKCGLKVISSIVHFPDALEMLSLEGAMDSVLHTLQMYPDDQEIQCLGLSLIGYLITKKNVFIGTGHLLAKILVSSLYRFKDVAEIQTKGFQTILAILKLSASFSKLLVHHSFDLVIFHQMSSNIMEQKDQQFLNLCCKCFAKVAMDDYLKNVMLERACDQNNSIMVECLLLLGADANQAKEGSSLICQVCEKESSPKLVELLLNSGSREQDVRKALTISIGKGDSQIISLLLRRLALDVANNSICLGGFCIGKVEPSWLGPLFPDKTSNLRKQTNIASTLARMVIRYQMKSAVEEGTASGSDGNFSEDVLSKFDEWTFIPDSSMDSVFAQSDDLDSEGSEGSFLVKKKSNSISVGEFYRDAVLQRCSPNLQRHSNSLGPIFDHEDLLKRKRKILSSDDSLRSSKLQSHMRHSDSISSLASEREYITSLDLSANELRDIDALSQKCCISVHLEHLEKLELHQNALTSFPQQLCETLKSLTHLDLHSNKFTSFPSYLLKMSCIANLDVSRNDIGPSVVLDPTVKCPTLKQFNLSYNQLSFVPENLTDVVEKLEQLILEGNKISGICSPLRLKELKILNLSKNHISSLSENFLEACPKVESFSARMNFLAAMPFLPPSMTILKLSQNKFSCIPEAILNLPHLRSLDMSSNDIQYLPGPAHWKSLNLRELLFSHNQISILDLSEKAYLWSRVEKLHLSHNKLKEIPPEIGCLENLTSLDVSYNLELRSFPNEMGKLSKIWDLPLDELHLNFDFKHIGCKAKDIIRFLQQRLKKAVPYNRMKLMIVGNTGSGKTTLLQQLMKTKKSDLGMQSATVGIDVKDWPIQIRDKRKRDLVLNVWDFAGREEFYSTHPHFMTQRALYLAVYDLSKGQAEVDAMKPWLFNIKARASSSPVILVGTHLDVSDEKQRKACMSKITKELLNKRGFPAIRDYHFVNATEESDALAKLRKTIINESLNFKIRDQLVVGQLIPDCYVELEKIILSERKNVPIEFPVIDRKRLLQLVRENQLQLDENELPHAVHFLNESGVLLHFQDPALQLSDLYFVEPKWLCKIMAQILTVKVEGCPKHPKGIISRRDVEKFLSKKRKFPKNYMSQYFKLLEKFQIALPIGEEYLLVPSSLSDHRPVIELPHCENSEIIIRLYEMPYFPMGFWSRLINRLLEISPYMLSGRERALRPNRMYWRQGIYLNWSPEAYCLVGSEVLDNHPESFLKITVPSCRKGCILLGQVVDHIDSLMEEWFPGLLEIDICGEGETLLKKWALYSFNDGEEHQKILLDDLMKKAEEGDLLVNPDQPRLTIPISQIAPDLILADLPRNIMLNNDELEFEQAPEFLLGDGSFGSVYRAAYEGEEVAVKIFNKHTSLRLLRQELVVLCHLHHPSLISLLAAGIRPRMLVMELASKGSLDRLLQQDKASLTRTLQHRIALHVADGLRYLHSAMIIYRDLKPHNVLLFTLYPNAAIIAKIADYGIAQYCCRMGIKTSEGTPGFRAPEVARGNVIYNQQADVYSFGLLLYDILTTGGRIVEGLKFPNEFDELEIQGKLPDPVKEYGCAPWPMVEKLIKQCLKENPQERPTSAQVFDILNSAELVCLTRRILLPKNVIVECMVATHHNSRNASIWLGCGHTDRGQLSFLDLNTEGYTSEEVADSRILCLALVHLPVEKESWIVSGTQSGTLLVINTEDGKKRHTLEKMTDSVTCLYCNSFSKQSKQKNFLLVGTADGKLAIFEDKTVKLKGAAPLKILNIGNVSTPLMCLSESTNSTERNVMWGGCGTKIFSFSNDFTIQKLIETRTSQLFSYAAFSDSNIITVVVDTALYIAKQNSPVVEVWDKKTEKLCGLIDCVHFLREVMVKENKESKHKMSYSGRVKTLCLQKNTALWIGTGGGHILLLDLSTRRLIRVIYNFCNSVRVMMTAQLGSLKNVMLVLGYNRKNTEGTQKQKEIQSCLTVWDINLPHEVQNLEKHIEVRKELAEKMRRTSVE
# Summary of the method: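 TCF/LEF luciferase reporter activity measured with Wnt3a supplied as conditioned medium from Wnt3a-expressing cells. Compounds screened at 1 and 10 µM. For dose curves, serial dilutions spanned 0.01–20.00 µM, with each concentration repeated eight times. Values are fold increase over DMSO vehicle (average ± SD for the curves).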
# [2] = molecular target: Leucine-rich repeat serine/threonine-protein kinase 2 (Homo sapiens, UniProt Q5S007, G2019S); experiment: Inhibition of human GST-tagged LRRK2 G2019S mutant (970 to 2527 residues) expressed in baculovirus expression system assessed as reduction in ADP formation using LRRKtide as substrate measured after 1 hr in presence of ATP by Adapta assay
# Chain of Leucine-rich repeat serine/threonine-protein kinase 2 (Homo sapiens, UniProt Q5S007, G2019S) (Q5S007 whole entry G2019S, the tested form may be a part): as the sequence (Q5S007 whole entry) above, with G2019S counted along it
# Summary of the method: (§2)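 Fluorescence immunoassay detecting ADP formed in the kinase reaction. Dose-response run at ten concentrations per compound in two independent experiments. IC50 given ± standard deviation.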
# [3] = Permeability of compound in PBS/EtOH buffer (7:3) at 100 ul and pH 7.4 after 2 hrs and 30 mins by UV plate reader based PAMPA-BBB assay; format: ADME; conditions: read-out: permeability
# Summary of the method: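 PAMPA-BBB using porcine brain lipid membrane; in vitro permeability (Pe) determined alongside ten commercial drugs whose reported Pe values validated the assay; compounds classed CNS+ from Pe.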
# Mus musculus [4] = organism: Mus musculus; experiment: Induction of neurogenesis in C57/BL6 mouse neuronal progenitor cells derived neurospheres isolated from adult ventricular-subventricular zone assessed as increase in neurosphere size at 1 to 5 uM measured after 4 days in presence of FGF or EGF by bright field microscopy analysis; format: functional
# Summary of the method: (§3)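 Primary neurospheres from adult mouse V-SVZ neural stem and progenitor cells, cultured 4 days with FGF and EGF and compound at 1 or 5 µM; DMSO vehicle control, PF06447475 as reference LRRK2 inhibitor. Proliferation read as total neurosphere area per bright-field field by ImageJ macro, expressed relative to DMSO (=100); 6 fields per triplicate, three independent experiments, mean ± SEM.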
# [5] = molecular target: T1, Leucine-rich repeat serine/threonine-protein kinase 2; experiment: Inhibition of LRRK2 in human iPSC derived neuronal progenitor cells stably expressing TCF/LEF luciferase reporter gene assessed as increase in AXIN2 mRNA expression in absence of Wnt3a by TaqMan probe based RT-PCR analysis
# [6] = molecular target: T1, Leucine-rich repeat serine/threonine-protein kinase 2; experiment: Inhibition of wild type human GST-tagged LRRK2 (970 to 2527 residues) expressed in baculovirus expression system assessed as reduction in ADP formation at 10 uM using LRRKtide as substrate measured after 1 hr in presence of ATP by Adapta assay relative to control
# Summary of the method: (§4)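 Fluorescence immunoassay detecting ADP formed by the kinase reaction. Each compound screened at a single fixed concentration of 10 µM and reported as percent inhibition.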
# [7] = molecular target: T1, Leucine-rich repeat serine/threonine-protein kinase 2; experiment: as §1, with “activity at 10 uM” for “activity”
# Summary of the method: (§5)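 TCF/LEF luciferase reporter assay in human cells stimulated with Wnt3a supplied as Wnt3a-expressing cell conditioned medium; compounds at fixed 1 or 10 µM. Reporter activity expressed as fold increase over DMSO vehicle.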
# [8] = molecular target: T1, Leucine-rich repeat serine/threonine-protein kinase 2; experiment: as §1, with “activity at 1 uM” for “activity”; summary of the method: as §5
# [9] = system: Leucine-rich repeat serine/threonine-protein kinase 2 (Homo sapiens), Q5S007 [G2019S]; experiment: Inhibition of human GST-tagged LRRK2 G2019S mutant (970 to 2527 residues) expressed in baculovirus expression system assessed as reduction in ADP formation at 10 uM using LRRKtide as substrate measured after 1 hr in presence of ATP by Adapta assay relative to control; summary of the method: as §4
# Chain of Leucine-rich repeat serine/threonine-protein kinase 2 (Homo sapiens), Q5S007 [G2019S] (Q5S007 whole entry G2019S, the tested form may be a part): as the sequence (Q5S007 whole entry) above, with G2019S counted along it
# [10] = molecular target: T1, Leucine-rich repeat serine/threonine-protein kinase 2; experiment: Inhibition of wild type human GST-tagged LRRK2 (970 to 2527 residues) expressed in baculovirus expression system assessed as reduction in ADP formation using LRRKtide as substrate measured after 1 hr in presence of ATP by Adapta assay; summary of the method: as §2
# [11] = Induction of neurogenesis in C57/BL6 mouse neural stem cells derived neurospheres isolated from adult ventricular-subventricular zone assessed as increase in total area of neurosphere at 1 to 5 uM measured after 4 days in presence of FGF or EGF by bright field microscopy analysis relative to control; format: functional; summary of the method: as §3
# Mus musculus [12] = organism: Mus musculus; experiment: Induction of neurogenesis in C57/BL6 mouse neural stem cells derived neurospheres isolated from adult ventricular-subventricular zone assessed as increase in neurosphere size at 1 to 5 uM measured after 4 days in presence of FGF or EGF by bright field microscopy analysis; format: functional; summary of the method: as §3
# [13] = molecular target: T1, Leucine-rich repeat serine/threonine-protein kinase 2; experiment: Inhibition of LRRK2 in human iPSC derived neuronal progenitor cells stably expressing TCF/LEF luciferase reporter gene assessed as increase in AXIN2 mRNA expression in presence of Wnt3a by TaqMan probe based RT-PCR analysis
# [14] = molecular target: Leucine-rich repeat serine/threonine-protein kinase 2 (Mus musculus) (UniProt Q5S006); experiment: Inhibition of LRRK2 in C57/BL6 mouse neural stem cells derived neurospheres isolated from adult ventricular-subventricular zone assessed as reduction in Rab10 phosphorylation at 10 uM using Rab10 as substrate measured after 7 days in presence of mitogens by Western blot analysis
# Chain of Leucine-rich repeat serine/threonine-protein kinase 2 (Mus musculus) (Q5S006 whole entry): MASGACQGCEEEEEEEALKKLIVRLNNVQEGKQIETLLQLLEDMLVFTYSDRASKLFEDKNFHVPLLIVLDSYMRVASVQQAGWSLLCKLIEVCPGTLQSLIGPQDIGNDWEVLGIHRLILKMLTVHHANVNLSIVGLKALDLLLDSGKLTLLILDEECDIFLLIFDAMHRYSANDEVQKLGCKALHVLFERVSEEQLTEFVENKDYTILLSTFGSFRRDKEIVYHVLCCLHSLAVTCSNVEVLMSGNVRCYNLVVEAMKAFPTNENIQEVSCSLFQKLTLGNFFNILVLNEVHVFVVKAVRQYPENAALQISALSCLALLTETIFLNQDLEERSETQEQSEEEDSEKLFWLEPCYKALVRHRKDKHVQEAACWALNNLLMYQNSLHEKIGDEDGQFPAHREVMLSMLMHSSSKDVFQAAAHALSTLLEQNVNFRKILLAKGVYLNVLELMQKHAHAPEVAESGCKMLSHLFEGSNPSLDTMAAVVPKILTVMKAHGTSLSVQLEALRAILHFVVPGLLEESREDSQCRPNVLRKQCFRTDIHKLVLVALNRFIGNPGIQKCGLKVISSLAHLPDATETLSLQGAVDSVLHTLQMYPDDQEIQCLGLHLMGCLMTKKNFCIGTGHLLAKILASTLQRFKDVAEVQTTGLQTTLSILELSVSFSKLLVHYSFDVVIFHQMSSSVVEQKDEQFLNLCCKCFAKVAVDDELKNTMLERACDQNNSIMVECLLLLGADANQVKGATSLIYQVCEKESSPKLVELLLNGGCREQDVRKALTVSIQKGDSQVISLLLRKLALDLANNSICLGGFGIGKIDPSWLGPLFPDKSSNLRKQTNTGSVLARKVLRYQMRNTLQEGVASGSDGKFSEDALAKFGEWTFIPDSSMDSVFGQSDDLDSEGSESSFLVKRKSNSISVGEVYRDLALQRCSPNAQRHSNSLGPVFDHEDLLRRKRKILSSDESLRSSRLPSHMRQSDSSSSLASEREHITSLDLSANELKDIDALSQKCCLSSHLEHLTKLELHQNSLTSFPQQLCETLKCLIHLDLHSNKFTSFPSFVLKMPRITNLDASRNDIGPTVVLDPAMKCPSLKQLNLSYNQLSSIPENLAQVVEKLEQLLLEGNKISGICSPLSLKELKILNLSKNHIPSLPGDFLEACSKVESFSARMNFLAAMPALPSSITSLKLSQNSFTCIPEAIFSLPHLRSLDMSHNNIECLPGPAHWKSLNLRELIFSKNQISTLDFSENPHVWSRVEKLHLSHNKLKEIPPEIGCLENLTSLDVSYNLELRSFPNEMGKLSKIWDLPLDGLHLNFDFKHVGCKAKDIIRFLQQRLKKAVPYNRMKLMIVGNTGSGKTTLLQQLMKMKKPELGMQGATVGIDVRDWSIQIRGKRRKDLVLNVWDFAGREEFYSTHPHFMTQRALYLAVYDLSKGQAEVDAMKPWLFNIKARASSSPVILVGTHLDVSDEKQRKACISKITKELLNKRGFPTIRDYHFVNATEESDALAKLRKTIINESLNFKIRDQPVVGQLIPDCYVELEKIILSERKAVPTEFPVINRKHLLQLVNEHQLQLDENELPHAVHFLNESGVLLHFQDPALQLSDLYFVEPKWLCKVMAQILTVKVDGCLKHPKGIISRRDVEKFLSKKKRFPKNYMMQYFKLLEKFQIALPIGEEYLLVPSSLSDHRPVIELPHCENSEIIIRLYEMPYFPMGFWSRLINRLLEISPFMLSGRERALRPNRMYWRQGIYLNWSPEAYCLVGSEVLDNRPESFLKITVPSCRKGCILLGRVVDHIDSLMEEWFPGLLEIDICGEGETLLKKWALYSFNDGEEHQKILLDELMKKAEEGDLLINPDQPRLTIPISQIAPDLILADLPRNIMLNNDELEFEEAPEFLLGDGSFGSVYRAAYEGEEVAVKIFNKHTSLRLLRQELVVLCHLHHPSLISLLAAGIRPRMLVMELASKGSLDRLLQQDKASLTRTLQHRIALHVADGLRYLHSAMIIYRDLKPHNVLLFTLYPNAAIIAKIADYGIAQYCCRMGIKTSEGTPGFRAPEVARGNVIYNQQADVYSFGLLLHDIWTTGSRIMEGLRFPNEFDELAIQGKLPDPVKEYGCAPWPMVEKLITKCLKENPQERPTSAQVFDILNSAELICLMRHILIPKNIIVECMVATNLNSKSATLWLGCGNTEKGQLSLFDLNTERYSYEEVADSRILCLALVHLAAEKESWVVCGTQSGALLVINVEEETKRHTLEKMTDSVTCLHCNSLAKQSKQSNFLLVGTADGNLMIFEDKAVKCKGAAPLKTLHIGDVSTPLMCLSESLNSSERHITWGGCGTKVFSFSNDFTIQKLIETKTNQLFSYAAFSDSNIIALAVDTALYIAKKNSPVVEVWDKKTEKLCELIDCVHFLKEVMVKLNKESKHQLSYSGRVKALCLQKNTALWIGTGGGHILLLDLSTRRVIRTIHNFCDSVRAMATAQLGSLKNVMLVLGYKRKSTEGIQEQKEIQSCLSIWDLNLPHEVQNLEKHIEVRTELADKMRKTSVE
# Summary of the method: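 Neurosphere cultures from adult mouse SVZ (2 male mice) grown 7 days with mitogens, treated with compound at 10 µM or DMSO. Cell pellets immunoblotted with monoclonal anti-phospho-Rab10 (T73); p-Rab10 quantified over three experiments, mean ± SEM.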
# [15] = molecular target: Leucine-rich repeat serine/threonine-protein kinase 2 (Mus musculus) (UniProt Q5S006); experiment: Inhibition of LRRK2 in C57/BL6 mouse neural stem cells derived neurospheres isolated from adult ventricular-subventricular zone assessed as increase in neurosphere proliferation at 1 uM measured after 4 days presence of FGF or EGF by bright field microscopy analysis
# [16] = molecular target: Leucine-rich repeat serine/threonine-protein kinase 2 (Mus musculus) (UniProt Q5S006); experiment: Inhibition of LRRK2 in C57/BL6 mouse neural stem cells derived neurospheres isolated from adult ventricular-subventricular zone assessed as differentiation of neurospheres forming CNPase positive oligodendrocytes at 1 uM treated for 6 days and measured on day 7 by bisbenzimide staining based confocal microscopy
# Summary of the method: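 Dissociated adult V-SVZ neurosphere cells plated on poly-ornithine/fibronectin and cultured 6 days without mitogens with compound at 1 µM, PF-475 reference, DMSO control; fixed day 7. Immunostained for CNPase (oligodendrocytes), β3-tubulin, GFAP, bisbenzimide nuclei; confocal counts of positive cells as % of total; 4 fields per triplicate, two independent experiments, mean ± SEM.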
# [17] = molecular target: T1, Leucine-rich repeat serine/threonine-protein kinase 2; experiment: Inhibition of wild-type human partial length LRRK2 (H970 to E2527 residues) expressed in mammalian expression system at 10 uM by Kinomescan method relative to control
structure (smiles),measurement,setting,value
O=C(Nc1nc2ccc(F)cc2s1)c1ccccc1,inhibition,[1],Dose-dependent effect
same,IC50,[2],520 nM
same,Papp at 2.5 h,[3],15 ×10⁻⁶ cm/s
same,Activity,Mus musculus [4],Active
same,inhibition,[5],inactive
same,inhibition,[6],81%
same,fold change (FC),[7],2.29
same,fold change (FC),[8],1.43
same,inhibition,[9],79%
same,IC50,[10],520 nM
same,fold change (FC),[11],1.8 - 2.4
same,Activity,Mus musculus [12],Active
same,inhibition,[13],Active
Cc1cnc(-c2cnc(NCCNc3ccc(C#N)cn3)nc2-c2ccc(Cl)cc2Cl)[nH]1,inhibition,[1],Dose-dependent effect
COc1ccc2nc(NC(=O)c3ccc(N4CCOCC4)cc3)sc2c1,IC50,[2],440 nM
same,inhibition,[6],73%
same,inhibition,[9],93%
Cc1ccc2nc(NC(=O)c3ccc(N4CCOCC4)cc3)sc2c1,inhibition,[6],61%
same,fold change (FC),[7],1.79
same,fold change (FC),[8],1.76
same,inhibition,[9],71%
same,IC50,[10],480 nM
CS(=O)(=O)c1ccc2nc(NC(=O)c3ccc(N4CCOCC4)cc3)sc2c1,inhibition,[6],77%
COc1ccc2cc(C(=O)Nc3nc4ccc(F)cc4s3)ccc2c1,inhibition,[6],16%
CCOC(=O)c1ccc2nc(NC(=O)c3ccc(N4CCOCC4)cc3)sc2c1,inhibition,[6],22%
O=C(Nc1nc2ccc(Br)cc2s1)c1ccc(N2CCOCC2)cc1,inhibition,[1],Dose-dependent effect
same,IC50,[2],260 nM
same,Papp at 2.5 h,[3],4.2 ×10⁻⁶ cm/s
same,Activity,Mus musculus [4],Active
same,inhibition,[5],inactive
same,inhibition,[6],75%
same,fold change (FC),[7],2
same,inhibition,[14],Active
same,inhibition,[15],Active
same,fold change (FC),[8],1.25
same,inhibition,[9],70%
same,IC50,[10],510 nM
same,fold change (FC),[11],1.8 - 2.4
same,Activity,Mus musculus [12],Active
same,inhibition,[13],Active
same,inhibition,[16],Active
O=C(CCCC(=O)c1ccccc1)Nc1nc2ccc(F)cc2s1,inhibition,[6],11%
O=C(Nc1nc2ccc(F)cc2s1)c1ccc(Cl)cc1,IC50,[2],5640 nM
same,inhibition,[6],68%
same,inhibition,[9],67%
same,IC50,[10],4460 nM
O=C(Nc1nc2ccc(F)cc2s1)c1ccc(N2CCOCC2)cc1,inhibition,[1],Dose-dependent effect
same,IC50,[2],180 nM
same,Activity,Mus musculus [4],Active
same,inhibition,[5],inactive
same,inhibition,[6],66%
same,fold change (FC),[7],2
same,fold change (FC),[8],1.58
same,inhibition,[9],55%
same,IC50,[10],170 nM
same,fold change (FC),[11],1.8 - 2.4
same,Activity,Mus musculus [12],Active
same,inhibition,[13],Active
CCOc1ccc2nc(NC(=O)c3ccc(N4CCOCC4)cc3)sc2c1,inhibition,[6],80%
same,inhibition,[9],85%
same,IC50,[10],300 nM
N#Cc1cccc(-c2c[nH]c3ncnc(N4CCOCC4)c23)c1,Activity,Mus musculus [4],Active
same,fold change (FC),[11],1.8 - 2.4
same,Activity,Mus musculus [12],Active
Cc1cc(-c2ccc3nc(Nc4ccccc4)nn3c2)cc(C)c1O,IC50,[2],20 nM
same,IC50,[10],20 nM
CC(C)c1ccc2nc(NC(=O)c3ccc(N4CCOCC4)cc3)sc2c1,IC50,[2],1120 nM
same,Papp at 2.5 h,[3],4.3 ×10⁻⁶ cm/s
same,inhibition,[6],48%
same,fold change (FC),[7],1.22
same,fold change (FC),[8],1.19
same,inhibition,[9],70%
same,IC50,[10],3490 nM
CCCOc1ccc2nc(NC(=O)c3ccc(N4CCOCC4)cc3)sc2c1,inhibition,[6],13%
O=C(Nc1nc2ccccc2s1)c1ccc(N2CCOCC2)cc1,inhibition,[1],Dose-dependent effect
same,IC50,[2],370 nM
same,Activity,Mus musculus [4],Active
same,inhibition,[5],inactive
same,inhibition,[6],75%
same,fold change (FC),[7],2.2
same,inhibition,[17],< 35%
same,inhibition,[14],Active
same,inhibition,[15],Active
same,fold change (FC),[8],3.25
same,inhibition,[9],85%
same,fold change (FC),[11],1.8 - 2.4
same,Activity,Mus musculus [12],Active
same,inhibition,[13],Active
same,inhibition,[16],Active
Cc1cccc2sc(NC(=O)c3ccc(N4CCOCC4)cc3)nc12,inhibition,[6],18%
O=C(Nc1nc2ccc(Cl)cc2s1)c1ccc(N2CCOCC2)cc1,inhibition,[6],60%
same,inhibition,[9],50%
same,IC50,[10],370 nM
O=C(Nc1nc2c(Cl)cccc2s1)c1ccc(N2CCOCC2)cc1,inhibition,[6],32%
O=C(Nc1nc2ccc(C(F)(F)F)cc2s1)c1ccc(N2CCOCC2)cc1,IC50,[2],280 nM
same,inhibition,[6],51%
same,inhibition,[9],69%
same,IC50,[10],2270 nM
